Test results reported in ChEMBL document CHEMBL5653605, “Reduced VEGF production, angiogenesis, and vascular regrowth contribute to the antitumor properties of dual mTORC1/mTORC2 inhibitors” (Cancer Res, 2011).
The source made the active and inactive calls. No cut-off for these calls is given here.

What was measured:
[1] = molecular target: T1, Serine/threonine-protein kinase mTOR (Homo sapiens, UniProt P42345); assay: Inhibition of mTOR (unknown origin) assessed as reduction in 4E-BP1 phosphorylation by cell based assay
[2] = molecular target: Eukaryotic translation initiation factor 4E-binding protein 1 (Homo sapiens) (UniProt Q13541); assay: Inhibition of 4E-BP1 phosphorylation at Ser 37/46 residues in serum deprived/insulin stimulated human OVCAR-3 cells harboring PTEN and wild type PI3K preincubated for 2 hrs followed by insulin stimulation and measured immediately by Western blot analysis; assay type: cell-based; details: dose 0.001-10 µM
Chain of Eukaryotic translation initiation factor 4E-binding protein 1 (Homo sapiens) (Q13541 whole entry): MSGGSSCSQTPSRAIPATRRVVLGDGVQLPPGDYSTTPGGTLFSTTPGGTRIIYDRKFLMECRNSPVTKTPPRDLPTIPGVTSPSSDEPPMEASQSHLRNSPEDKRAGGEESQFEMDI

[3] = Drug concentration in nu/nu CD-1 mouse plasma xenografted with human GEO cells at 65 mg/kg administered for 12 days and measured 8 hrs post last dose; assay type: ADME, organism-based
Procedure, shortened: (§1)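 nu/nu CD-1 mice bearing s.c. right-flank GEO xenografts dosed at 65 mg/kg for 12 days; plasma drug level sampled at 2 or 8 h after last dose; median reported.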

GEO = assay: Antitumor activity against human GEO cells xenografted in nu/nu CD-1 mouse assessed as slower tumor growth at 65 mg/kg administered once a day for 12 days and measured twice weekly; assay type: functional, organism-based; details: time 12.0 day
Mus musculus [4] = assay: In vivo inhibition of 4E-BP1 phosphorylation at Ser37/46 residues in nu/nu CD-1 mouse xenografted with human GEO cells at 65 mg/kg administered for 12 days and measured 2 hrs post last dose by Western blot analysis; assay type: functional, organism-based; details: time 290.0 hrs
Procedure, shortened: (§2)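 nu/nu CD-1 mice carrying s.c. GEO flank xenografts dosed 65 mg/kg for 12 days; tumors snap-frozen 2, 8, 24 h after dosing, homogenized in Triton X-100/HEPES pH 7.4 lysis buffer with phosphatase inhibitors; phospho and total 4E-BP1 (37/46), Akt (S473), S6 (235/236) quantified by Western blot; n=2.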

[5] = molecular target: Phosphatidylinositol 4,5-bisphosphate 3-kinase catalytic subunit gamma isoform (Homo sapiens, UniProt P48736); assay: Inhibition of PI3Kgamma (unknown origin) in presence of ATP by HTRF assay
Chain of Phosphatidylinositol 4,5-bisphosphate 3-kinase catalytic subunit gamma isoform (P48736 whole entry, canonical isoform): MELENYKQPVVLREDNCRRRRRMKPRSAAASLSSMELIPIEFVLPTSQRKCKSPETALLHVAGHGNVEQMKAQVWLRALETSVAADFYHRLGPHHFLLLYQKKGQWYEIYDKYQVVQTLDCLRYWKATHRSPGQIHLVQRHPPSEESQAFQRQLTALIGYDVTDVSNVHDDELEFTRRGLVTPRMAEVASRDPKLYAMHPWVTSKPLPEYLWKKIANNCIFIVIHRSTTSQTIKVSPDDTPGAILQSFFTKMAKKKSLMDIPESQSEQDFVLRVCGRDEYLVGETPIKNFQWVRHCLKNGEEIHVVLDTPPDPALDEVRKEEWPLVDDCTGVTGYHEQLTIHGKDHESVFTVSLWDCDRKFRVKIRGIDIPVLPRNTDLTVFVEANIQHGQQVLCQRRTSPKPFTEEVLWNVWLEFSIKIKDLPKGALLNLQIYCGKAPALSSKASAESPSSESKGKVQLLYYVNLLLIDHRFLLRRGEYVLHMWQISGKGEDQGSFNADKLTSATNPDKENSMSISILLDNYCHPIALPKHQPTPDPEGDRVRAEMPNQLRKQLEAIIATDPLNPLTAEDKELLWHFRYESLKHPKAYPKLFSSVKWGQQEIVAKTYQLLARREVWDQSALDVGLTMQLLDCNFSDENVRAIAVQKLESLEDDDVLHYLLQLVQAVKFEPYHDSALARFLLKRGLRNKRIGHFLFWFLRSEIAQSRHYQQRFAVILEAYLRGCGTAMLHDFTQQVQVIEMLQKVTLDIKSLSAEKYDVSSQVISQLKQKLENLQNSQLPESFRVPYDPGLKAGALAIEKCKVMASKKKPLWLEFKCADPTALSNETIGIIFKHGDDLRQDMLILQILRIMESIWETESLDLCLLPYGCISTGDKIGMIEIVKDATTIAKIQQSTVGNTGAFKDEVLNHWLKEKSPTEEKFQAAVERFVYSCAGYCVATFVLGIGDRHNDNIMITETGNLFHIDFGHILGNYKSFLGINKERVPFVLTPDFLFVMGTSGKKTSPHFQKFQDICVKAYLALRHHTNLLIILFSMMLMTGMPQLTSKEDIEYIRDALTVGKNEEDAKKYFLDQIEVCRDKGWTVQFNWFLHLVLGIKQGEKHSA
Procedure, shortened: (§3)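 PI3K activity by HTRF assay at […] ATP.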

NCI-H292 [6] = assay: Antitumor activity against human NCI-H292 cells xenografted in nu/nu CD-1 mouse assessed as maximal tumor regression at 50 mg/kg qd administered for 21 days in presence of sunitinib and measured twice weekly relative to control; assay type: functional; details: time 21 day
Ephrin type-A receptor 2 = Ephrin type-A receptor 2 (Homo sapiens, UniProt P29317); assay: Inhibition of EphA2 phosphorylation (unknown origin) by cell based assay
Chain of Ephrin type-A receptor 2 (P29317 whole entry, canonical isoform): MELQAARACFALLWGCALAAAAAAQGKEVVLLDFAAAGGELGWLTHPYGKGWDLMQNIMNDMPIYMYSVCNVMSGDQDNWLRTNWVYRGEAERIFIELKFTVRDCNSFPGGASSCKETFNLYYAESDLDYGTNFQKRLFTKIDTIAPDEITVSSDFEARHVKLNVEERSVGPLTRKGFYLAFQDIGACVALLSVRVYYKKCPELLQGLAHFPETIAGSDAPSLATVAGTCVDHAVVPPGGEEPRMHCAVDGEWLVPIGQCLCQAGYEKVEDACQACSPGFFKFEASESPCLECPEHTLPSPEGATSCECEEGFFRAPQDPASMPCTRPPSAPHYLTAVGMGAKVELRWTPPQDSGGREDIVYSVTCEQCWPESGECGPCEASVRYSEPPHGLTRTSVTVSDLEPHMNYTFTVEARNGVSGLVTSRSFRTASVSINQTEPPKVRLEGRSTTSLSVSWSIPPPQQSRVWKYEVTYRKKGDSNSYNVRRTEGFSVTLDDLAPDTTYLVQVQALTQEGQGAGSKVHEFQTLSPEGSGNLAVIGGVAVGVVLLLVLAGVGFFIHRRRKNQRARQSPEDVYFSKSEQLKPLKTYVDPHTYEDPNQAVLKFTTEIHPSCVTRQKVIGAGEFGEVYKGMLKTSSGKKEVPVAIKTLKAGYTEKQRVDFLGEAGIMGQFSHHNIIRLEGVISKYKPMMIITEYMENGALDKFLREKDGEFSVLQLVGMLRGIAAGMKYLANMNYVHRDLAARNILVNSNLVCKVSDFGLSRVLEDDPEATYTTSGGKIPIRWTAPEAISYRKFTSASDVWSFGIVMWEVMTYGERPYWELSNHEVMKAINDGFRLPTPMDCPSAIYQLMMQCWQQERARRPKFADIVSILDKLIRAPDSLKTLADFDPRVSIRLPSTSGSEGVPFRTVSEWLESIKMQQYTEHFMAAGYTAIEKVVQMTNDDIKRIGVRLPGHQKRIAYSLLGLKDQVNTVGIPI

[7] = molecular target: Phosphatidylinositol 4,5-bisphosphate 3-kinase catalytic subunit beta isoform (Homo sapiens, UniProt P42338); assay: Inhibition of PI3Kbeta (unknown origin) in presence of ATP by HTRF assay; procedure, shortened: as §3
Chain of Phosphatidylinositol 4,5-bisphosphate 3-kinase catalytic subunit beta isoform (P42338 whole entry, canonical isoform): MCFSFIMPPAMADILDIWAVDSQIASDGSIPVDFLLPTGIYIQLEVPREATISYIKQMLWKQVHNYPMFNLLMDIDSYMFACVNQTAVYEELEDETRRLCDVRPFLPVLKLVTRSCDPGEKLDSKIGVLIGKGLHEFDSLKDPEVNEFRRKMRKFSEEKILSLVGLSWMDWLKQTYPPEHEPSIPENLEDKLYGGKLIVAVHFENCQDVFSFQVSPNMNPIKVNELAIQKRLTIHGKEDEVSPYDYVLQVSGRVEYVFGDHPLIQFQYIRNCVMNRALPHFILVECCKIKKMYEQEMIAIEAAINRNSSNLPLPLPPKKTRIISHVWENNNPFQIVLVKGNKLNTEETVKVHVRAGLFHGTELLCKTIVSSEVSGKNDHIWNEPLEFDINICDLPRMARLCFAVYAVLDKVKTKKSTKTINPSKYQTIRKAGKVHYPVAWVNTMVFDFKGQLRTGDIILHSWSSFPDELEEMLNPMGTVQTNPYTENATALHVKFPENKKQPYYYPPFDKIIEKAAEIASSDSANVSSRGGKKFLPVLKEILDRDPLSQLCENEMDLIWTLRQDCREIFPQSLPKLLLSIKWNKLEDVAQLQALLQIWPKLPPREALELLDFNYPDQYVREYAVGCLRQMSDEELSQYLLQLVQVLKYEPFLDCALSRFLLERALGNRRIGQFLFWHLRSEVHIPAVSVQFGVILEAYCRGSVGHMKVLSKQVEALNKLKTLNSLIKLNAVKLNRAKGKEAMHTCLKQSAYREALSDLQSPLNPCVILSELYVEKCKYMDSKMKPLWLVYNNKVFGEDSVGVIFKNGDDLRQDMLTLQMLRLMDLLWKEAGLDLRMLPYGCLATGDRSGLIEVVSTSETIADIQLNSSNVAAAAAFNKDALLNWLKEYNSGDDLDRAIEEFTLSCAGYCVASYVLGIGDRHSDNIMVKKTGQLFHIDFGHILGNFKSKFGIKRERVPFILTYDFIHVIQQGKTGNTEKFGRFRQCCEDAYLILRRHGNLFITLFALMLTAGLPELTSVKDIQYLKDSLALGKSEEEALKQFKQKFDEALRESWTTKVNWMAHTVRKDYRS

OVCAR-5 [8] = assay: Antitumor activity against human OVCAR-5 cells xenografted in nu/nu CD-1 mouse assessed as tumor growth inhibition at 50 mg/kg qd administered for 14 days and measured twice weekly relative to control; assay type: functional; details: OVCAR-5, 336 h, time 14 day, read-out: TGI
Procedure, shortened: (§4)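 Xenograft combination study: H292 or Ovar-5 cells implanted s.c. in the right flank of nu/nu CD-1 mice. Ovar-5 cells grown in RPMI with 10% serum and 1% L-glutamine. […] Tumor growth followed, with growth inhibition reported as median TGI over the dosing period.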

NCI-H292 [9] = assay: Antitumor activity against human NCI-H292 cells xenografted in nu/nu CD-1 mouse assessed as tumor growth inhibition at 50 mg/kg qd administered for 21 days in presence of sunitinib and measured twice weekly relative to control; assay type: functional; details: NCI-H292, 504 h, time 21 day, read-out: TGI; procedure, shortened: as §4
[10] = molecular target: RAC-alpha serine/threonine-protein kinase (Homo sapiens) (UniProt P31749); assay: Inhibition of AKT phosphorylation at Ser 473 site in serum deprived/insulin stimulated human OVCAR-3 cells harboring PTEN and wild type PI3K preincubated for 2 hrs followed by insulin stimulation and measured immediately by Western blot analysis; assay type: cell-based; details: dose 0.001-10 µM
OVCAR-3 [11] = assay: (§5) Inhibition of S6K phosphorylation at 235/236 residues in serum deprived/insulin stimulated human OVCAR-3 cells harboring PTEN and wild type PI3K at 0.001 to 10 uM preincubated for 2 hrs followed by insulin stimulation and measured immediately by Western blot analysis; assay type: cell-based; details: dose 0.001-10 µM
[12] = molecular target: Vascular endothelial growth factor receptor 2 (Homo sapiens, UniProt P35968); assay: Inhibition of VEGFR2 phosphorylation (unknown origin) by cell based assay
OVCAR-5 [13] = assay: Antitumor activity against human OVCAR-5 cells xenografted in nu/nu CD-1 mouse assessed as tumor growth inhibition at 50 mg/kg qd administered for 14 days in presence of sunitinib and measured twice weekly relative to control; assay type: functional; details: OVCAR-5, 336 h, time 14 day, read-out: TGI; procedure, shortened: as §4
[14] = molecular target: T1, Serine/threonine-protein kinase mTOR; assay: Inhibition of mTOR (unknown origin)
mTORC2 = mTORC2 (Homo sapiens, UniProt P42345); assay: Competitive inhibition of mTORC2 immunoprecipitated from human HeLa cells using His-tagged 4E-BP1 as substrate incubated for 30 mins in presence of ATP by chemiluminescence based ELISA
Procedure, shortened: (§6)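 Native mTORC1 or mTORC2 complex immunoprecipitated from HeLa lysates; kinase reaction run at 1 mM ATP.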

Mus musculus [15] = assay: In vivo inhibition of S6 phosphorylation at 235/236 residues in nu/nu CD-1 mouse xenografted with human GEO cells at 65 mg/kg administered for 12 days and measured 2 to 24 hrs post last dose by Western blot analysis; assay type: functional, organism-based; details: time 290-312 hrs; procedure, shortened: as §2
Mus musculus [16] = assay: In vivo inhibition of AKT phosphorylation at Ser473 residues in nu/nu CD-1 mouse xenografted with human GEO cells at 65 mg/kg administered for 12 days and measured 2 to 24 hrs post last dose by Western blot analysis relative to control; details: time 290-312 hrs
[17] = molecular target: Proto-oncogene tyrosine-protein kinase Src (Homo sapiens, UniProt P12931); assay: Inhibition of SRC (unknown origin) assessed as reduction in phosphorylated FAK level by cell based assay
mTORC1 = mTORC1 (Homo sapiens, UniProt P42345); assay: Competitive inhibition of mTORC1 immunoprecipitated from human HeLa cells using His-tagged 4E-BP1 as substrate incubated for 30 mins in presence of ATP by chemiluminescence based ELISA; procedure, shortened: as §6
NCI-H292 [18] = assay: Antitumor activity against human NCI-H292 cells xenografted in nu/nu CD-1 mouse assessed as tumor growth inhibition at 50 mg/kg qd administered for 21 days and measured twice weekly relative to control; assay type: functional; details: NCI-H292, 504 h, time 21 day, read-out: TGI; procedure, shortened: as §4
[19] = Inhibition of MAPK (unknown origin) signaling axis assessed as reduction in phosphorylated ERK1/2 level by cell based assay; details: Homo sapiens
[20] = Drug concentration in nu/nu CD-1 mouse plasma xenografted with human GEO cells at 65 mg/kg administered for 12 days and measured 2 hrs post last dose; assay type: ADME, organism-based; procedure, shortened: as §1
OVCAR-5 [21] = assay: Antitumor activity against human OVCAR-5 cells xenografted in nu/nu CD-1 mouse assessed as maximal tumor regression at 50 mg/kg qd administered for 14 days in presence of sunitinib and measured twice weekly relative to control; assay type: functional; details: time 14 day
[22] = molecular target: Proline-rich AKT1 substrate 1 (Homo sapiens) (UniProt Q96B36); assay: Inhibition of PRAS40 phosphorylation at Ser 246 residue in serum deprived/insulin stimulated human OVCAR-3 cells harboring PTEN and wild type PI3K preincubated for 2 hrs followed by insulin stimulation and measured immediately by Western blot analysis; assay type: cell-based; details: dose 0.001-10 µM
OVCAR-3 [23] = assay: as §5, with “S6K” for “S6K phosphorylation”, “PI3K assessed as inhibition of s6 substrate phosphorylation at […] residue” for “PI3K”; assay type: cell-based; details: dose 0.001-10 µM
[24] = molecular target: Epidermal growth factor receptor (Homo sapiens, UniProt P00533); assay: Inhibition of EGFR phosphorylation (unknown origin) by cell based assay
Chain of Epidermal growth factor receptor (P00533 whole entry): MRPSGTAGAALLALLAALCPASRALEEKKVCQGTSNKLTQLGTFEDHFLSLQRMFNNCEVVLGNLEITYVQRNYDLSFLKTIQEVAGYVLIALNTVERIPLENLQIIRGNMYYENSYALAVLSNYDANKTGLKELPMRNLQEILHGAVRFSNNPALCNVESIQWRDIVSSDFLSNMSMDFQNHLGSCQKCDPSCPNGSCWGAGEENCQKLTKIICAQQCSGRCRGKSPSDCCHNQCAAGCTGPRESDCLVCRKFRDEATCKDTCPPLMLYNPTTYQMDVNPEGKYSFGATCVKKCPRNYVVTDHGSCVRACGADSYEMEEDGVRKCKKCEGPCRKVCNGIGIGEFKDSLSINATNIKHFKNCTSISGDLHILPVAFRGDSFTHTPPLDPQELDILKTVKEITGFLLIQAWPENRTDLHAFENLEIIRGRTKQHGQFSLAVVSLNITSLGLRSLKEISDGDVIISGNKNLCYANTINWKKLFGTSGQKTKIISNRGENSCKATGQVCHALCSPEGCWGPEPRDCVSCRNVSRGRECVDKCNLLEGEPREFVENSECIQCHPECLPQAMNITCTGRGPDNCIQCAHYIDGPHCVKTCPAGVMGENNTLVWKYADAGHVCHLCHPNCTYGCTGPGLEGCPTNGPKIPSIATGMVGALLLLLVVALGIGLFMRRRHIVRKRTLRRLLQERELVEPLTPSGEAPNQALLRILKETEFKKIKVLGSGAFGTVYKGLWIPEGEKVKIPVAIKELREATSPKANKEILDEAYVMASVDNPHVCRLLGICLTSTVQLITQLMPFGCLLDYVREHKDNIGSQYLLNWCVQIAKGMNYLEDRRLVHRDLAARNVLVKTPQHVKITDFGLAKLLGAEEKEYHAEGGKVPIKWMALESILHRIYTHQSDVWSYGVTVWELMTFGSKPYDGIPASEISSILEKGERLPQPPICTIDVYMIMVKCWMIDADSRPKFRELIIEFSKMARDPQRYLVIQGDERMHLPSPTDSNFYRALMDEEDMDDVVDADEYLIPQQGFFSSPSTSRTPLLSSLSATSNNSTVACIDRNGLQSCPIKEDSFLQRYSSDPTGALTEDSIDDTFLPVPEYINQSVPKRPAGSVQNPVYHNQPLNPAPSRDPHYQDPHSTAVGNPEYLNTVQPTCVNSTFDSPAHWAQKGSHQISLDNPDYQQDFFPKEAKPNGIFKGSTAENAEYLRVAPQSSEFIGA

OVCAR-5 [25] = assay: Antitumor activity against human OVCAR-5 cells xenografted in nu/nu CD-1 mouse assessed as tumor growth inhibition at 40 mg/kg qd administered for 14 days in presence of OSI-027 and measured twice weekly relative to control; assay type: functional; details: OVCAR-5, 336 h, time 14 day, read-out: TGI; procedure, shortened: as §4
OVCAR-5 [26] = assay: Antitumor activity against human OVCAR-5 cells xenografted in nu/nu CD-1 mouse assessed as tumor growth inhibition at 40 mg/kg qd administered for 14 days and measured twice weekly relative to control; assay type: functional; details: OVCAR-5, 336 h, time 14 day, read-out: TGI; procedure, shortened: as §4
NCI-H292 [27] = assay: Antitumor activity against human NCI-H292 cells xenografted in nu/nu CD-1 mouse assessed as tumor growth inhibition at 40 mg/kg qd administered for 21 days in presence of OSI-027 and measured twice weekly relative to control; assay type: functional; details: NCI-H292, 504 h, time 21 day, read-out: TGI; procedure, shortened: as §4
OVCAR-5 [28] = assay: Antitumor activity against human OVCAR-5 cells xenografted in nu/nu CD-1 mouse assessed as maximal tumor regression at 40 mg/kg qd administered for 14 days in presence of OSI-027 and measured twice weekly relative to control; assay type: functional; details: time 14 day
NCI-H292 [29] = assay: Antitumor activity against human NCI-H292 cells xenografted in nu/nu CD-1 mouse assessed as maximal tumor regression at 40 mg/kg qd administered for 21 days in presence of OSI-027 and measured twice weekly relative to control; assay type: functional; details: time 21 day
NCI-H292 [30] = assay: Antitumor activity against human NCI-H292 cells xenografted in nu/nu CD-1 mouse assessed as tumor growth inhibition at 40 mg/kg qd administered for 21 days and measured twice weekly relative to control; assay type: functional; details: NCI-H292, 504 h, time 21 day, read-out: TGI; procedure, shortened: as §4

COc1cccc2cc(-c3nc([C@H]4CC[C@H](C(=O)O)CC4)n4ncnc(N)c34)[nH]c12 [OSI-027]
IC50 [1]: 1000 nM
inhibition [2]: Dose-Dependent Effect
concentration at 296 h [3]: 14.9 µM
Activity (GEO): Active
inhibition (Mus musculus [4]): Active
IC50 [5]: 420 nM
Activity (NCI-H292 [6]): 59%
IC50 (Ephrin type-A receptor 2): > 40000 nM
IC50 [7]: > 30000 nM
inhibition in vivo at 50 mg/kg (OVCAR-5 [8]): 55%
inhibition in vivo at 50 mg/kg (NCI-H292 [9]): 100%
inhibition [10]: Dose-Dependent Effect
inhibition (OVCAR-3 [11]): Active
IC50 [12]: > 40000 nM
inhibition in vivo at 50 mg/kg (OVCAR-5 [13]): 100%
IC50 [14]: 4 nM
IC50 (mTORC2): 65 nM
inhibition (Mus musculus [15]): Active
inhibition (Mus musculus [16]): Active
IC50 [17]: > 40000 nM
IC50 (mTORC1): 22 nM
inhibition in vivo at 50 mg/kg (NCI-H292 [18]): 61%
IC50 [19]: > 20000 nM
concentration at 290 h [20]: 21.3 µM
Activity (OVCAR-5 [21]): 38%
inhibition [22]: Dose-Dependent Effect
inhibition (OVCAR-3 [23]): Active
IC50 [24]: > 40000 nM

CCN(CC)CCNC(=O)c1c(C)[nH]c(/C=C2\C(=O)Nc3ccc(F)cc32)c1C [SUNITINIB]
inhibition in vivo at 40 mg/kg (OVCAR-5 [25]): 100%
inhibition in vivo at 40 mg/kg (OVCAR-5 [26]): 68%
inhibition in vivo at 40 mg/kg (NCI-H292 [27]): 100%
Activity (OVCAR-5 [28]): 38%
Activity (NCI-H292 [29]): 59%
inhibition in vivo at 40 mg/kg (NCI-H292 [30]): 47%
